Data from ChEMBL document CHEMBL1268915, “Optimization of a series of dipeptides with a P3 threonine residue as non-covalent inhibitors of the chymotrypsin-like activity of the human 20S proteasome” (Bioorg Med Chem Lett, 2010).
Active and inactive are the calls of the source. No cut-off for these calls is given here. Residues, ends and D or L forms follow the SMILES beside them. *: point of attachment. NHBn = c1ccc(CN*)cc1; Bn = c1ccc(C*)cc1

Assays:
[1] = (§1) Inhibition of TNF-alpha-induced NF-kappaB activation in human HEK293 cells after 3 hrs by luciferase reporter gene assay; format: cell-based; conditions: HEK293, 3 h
Summary of the method: (§2)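 NF-κB-luciferase reporter in HEK293 cells (10,000 per well). Cells were pre-incubated with compound for 1 h, then stimulated with 10 ng/ml TNF-α for 3 h with compound still present. IC50 and percentage inhibition were reported as means of at least three independent experiments.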

HEK293 = test: as §1; format: cell-based; set-up: concentration or dose not given beside the values; conditions: dose or concentration not given here; summary of the method: as §2
Homo sapiens [2] = organism: Homo sapiens; test: Inhibition of human elastase at 100 uM
[3] = molecular target: T1, Coagulation factor XII (Homo sapiens) (UniProt P00748); test: Inhibition of human coagulation factor beta 12a at 100 uM
T1 sequence (whole entry): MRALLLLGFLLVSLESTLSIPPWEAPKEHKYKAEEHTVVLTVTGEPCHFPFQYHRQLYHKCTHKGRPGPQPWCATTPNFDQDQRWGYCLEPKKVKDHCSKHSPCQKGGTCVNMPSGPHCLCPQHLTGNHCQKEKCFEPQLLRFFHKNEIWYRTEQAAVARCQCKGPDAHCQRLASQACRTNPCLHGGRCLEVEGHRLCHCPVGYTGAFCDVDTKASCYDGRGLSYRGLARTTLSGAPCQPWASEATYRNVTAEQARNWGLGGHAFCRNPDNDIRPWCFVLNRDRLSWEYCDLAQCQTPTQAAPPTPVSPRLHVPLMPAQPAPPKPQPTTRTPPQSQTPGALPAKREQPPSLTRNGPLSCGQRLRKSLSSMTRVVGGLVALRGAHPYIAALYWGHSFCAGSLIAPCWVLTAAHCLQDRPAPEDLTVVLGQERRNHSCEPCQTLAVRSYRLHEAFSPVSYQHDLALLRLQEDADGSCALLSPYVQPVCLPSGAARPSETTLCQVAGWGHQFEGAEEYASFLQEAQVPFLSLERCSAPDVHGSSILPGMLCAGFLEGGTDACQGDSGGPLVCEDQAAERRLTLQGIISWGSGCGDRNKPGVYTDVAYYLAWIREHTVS

[4] = Inhibition of chymotrypsin-like activity of human 20s proteasome beta5 subunit in human erythrocyte assessed as hydrolysis of Ac-WLA-AMC fluorogenic substrate
[5] = molecular target: Prothrombin (Homo sapiens) (UniProt P00734); test: Inhibition of human thrombin at 100 uM
[6] = molecular target: T2, Calpain-1 catalytic subunit (Homo sapiens) (UniProt P07384); test: Inhibition of human calpain 1 at 100 uM
T2 sequence (whole entry): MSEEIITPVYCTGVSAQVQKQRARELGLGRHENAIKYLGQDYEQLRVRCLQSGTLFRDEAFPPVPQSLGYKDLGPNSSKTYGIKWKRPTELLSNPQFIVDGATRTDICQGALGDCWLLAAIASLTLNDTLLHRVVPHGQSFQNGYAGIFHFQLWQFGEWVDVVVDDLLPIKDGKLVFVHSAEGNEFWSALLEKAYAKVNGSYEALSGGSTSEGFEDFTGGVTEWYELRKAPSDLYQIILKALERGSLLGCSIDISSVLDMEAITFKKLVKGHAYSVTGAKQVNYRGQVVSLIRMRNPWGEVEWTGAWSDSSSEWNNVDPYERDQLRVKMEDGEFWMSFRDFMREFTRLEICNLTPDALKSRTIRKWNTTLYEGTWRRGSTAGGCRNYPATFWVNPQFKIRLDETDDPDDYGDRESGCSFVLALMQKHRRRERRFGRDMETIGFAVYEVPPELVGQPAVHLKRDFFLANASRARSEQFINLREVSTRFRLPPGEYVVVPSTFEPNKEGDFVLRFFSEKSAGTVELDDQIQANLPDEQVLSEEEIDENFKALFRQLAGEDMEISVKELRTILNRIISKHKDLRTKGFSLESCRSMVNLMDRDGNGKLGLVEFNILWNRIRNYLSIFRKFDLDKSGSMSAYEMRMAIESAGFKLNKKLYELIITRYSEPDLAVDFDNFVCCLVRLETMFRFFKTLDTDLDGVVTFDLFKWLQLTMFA

[7] = molecular target: Procathepsin L (Homo sapiens) (UniProt P07711); test: Inhibition of human cathepsin L at 100uM
[8] = Inhibition of chymotrypsin-like activity of human 20s proteasome beta2 subunit in human erythrocyte assessed as hydrolysis of Ac-WLA-AMC fluorogenic substrate
[9] = molecular target: Cathepsin B (Homo sapiens) (UniProt P07858); test: Inhibition of human cathepsin B at 100uM
[10] = molecular target: Plasminogen (Homo sapiens) (UniProt P00747); test: Inhibition of human plasmin at 100 uM
[11] = molecular target: Tissue-type plasminogen activator (Homo sapiens) (UniProt P00750); test: Inhibition of tissue plasminogen activator at 100 uM
[12] = Cytotoxicity against human Calu6 cells assessed as cellular ATP level after 72 hrs by luminescence-based ATPlite assay; format: cell-based, Calu-6; conditions: read-out: LC50
Summary of the method: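 Calu6 cells, 2000 per well, incubated with compound for 72 h. Viability read as cellular ATP by luminescence (ATPlite). Values are means of at least three independent experiments.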

Trypsin (Homo sapiens) = Trypsin (Homo sapiens) (UniProt P07477+P07478+P35030); test: Inhibition of human trypsin at 100 uM; format: protein assay
Homo sapiens [13] = organism: Homo sapiens; test: Inhibition of human chymotrypsin at 100 uM
[14] = Inhibition of chymotrypsin-like activity of human 20s proteasome beta-1 subunit in human erythrocyte assessed as hydrolysis of Ac-WLA-AMC fluorogenic substrate

Sequence of Plasminogen (Homo sapiens) (P00747 97-580 limits assumed): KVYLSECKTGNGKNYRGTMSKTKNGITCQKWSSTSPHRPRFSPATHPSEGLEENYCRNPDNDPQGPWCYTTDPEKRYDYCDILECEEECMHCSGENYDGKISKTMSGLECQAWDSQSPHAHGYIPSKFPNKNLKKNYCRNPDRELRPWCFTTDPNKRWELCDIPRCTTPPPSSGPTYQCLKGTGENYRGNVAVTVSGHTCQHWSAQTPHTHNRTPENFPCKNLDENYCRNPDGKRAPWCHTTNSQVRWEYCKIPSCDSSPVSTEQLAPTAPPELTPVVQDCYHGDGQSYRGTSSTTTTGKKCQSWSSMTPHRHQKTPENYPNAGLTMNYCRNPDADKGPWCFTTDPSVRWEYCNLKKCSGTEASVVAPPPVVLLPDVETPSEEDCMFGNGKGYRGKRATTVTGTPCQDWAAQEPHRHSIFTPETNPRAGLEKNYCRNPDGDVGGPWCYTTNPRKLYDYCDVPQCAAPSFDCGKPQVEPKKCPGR
Sequence of Plasminogen (Homo sapiens) (P00747 581-810 limits assumed): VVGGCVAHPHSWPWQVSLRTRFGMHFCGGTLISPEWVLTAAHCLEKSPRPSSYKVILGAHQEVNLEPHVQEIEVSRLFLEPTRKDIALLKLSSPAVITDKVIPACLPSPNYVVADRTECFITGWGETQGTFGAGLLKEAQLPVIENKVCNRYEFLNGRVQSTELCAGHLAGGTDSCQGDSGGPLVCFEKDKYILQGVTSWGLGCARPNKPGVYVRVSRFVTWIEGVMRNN
Sequence of Tissue-type plasminogen activator (Homo sapiens) (P00750 36-562 limits assumed): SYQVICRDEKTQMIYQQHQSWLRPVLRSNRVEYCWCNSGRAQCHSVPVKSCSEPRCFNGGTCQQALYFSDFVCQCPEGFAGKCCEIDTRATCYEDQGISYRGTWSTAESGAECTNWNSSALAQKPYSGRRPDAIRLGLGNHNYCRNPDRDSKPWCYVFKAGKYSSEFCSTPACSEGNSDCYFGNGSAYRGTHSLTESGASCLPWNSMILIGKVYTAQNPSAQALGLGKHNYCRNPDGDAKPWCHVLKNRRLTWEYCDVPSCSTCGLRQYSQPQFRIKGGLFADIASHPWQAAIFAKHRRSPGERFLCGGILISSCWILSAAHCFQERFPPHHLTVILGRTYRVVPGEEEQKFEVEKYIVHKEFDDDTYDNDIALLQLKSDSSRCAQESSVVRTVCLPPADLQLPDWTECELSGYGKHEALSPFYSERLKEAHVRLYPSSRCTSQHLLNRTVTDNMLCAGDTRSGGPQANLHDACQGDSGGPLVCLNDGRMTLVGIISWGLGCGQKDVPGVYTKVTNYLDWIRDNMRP
Sequence of Procathepsin L (Homo sapiens) (P07711 114-333 limits assumed): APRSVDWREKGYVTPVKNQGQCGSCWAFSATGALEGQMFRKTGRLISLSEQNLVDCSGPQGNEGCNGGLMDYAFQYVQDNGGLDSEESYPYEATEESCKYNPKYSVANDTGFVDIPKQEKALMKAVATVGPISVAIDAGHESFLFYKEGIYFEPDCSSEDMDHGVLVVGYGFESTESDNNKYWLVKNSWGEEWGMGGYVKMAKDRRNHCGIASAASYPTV

Compound	IC50 [1] [µM]	inhibition (HEK293) [%]	inhibition (Homo sapiens [2])	inhibition [3]	IC50 [4] [µM]	inhibition [5]	inhibition [6]	inhibition [7]	IC50 [8] [µM]	inhibition [9]	inhibition [10]	inhibition [11]	CC50 at 72 h [12] [µM]	inhibition (Trypsin (Homo sapiens))	inhibition (Homo sapiens [13])	IC50 [14] [µM]
Cc1ccc(CNC(=O)[C@H](CCc2ccccc2)NC(=O)[C@H](CCc2ccccc2)NC(=O)[C@H](CCc2ccccc2)NC(=O)c2cnc(C)cn2)cc1	0.047	79	Active	Active	0.016	Active	Active	Active	> 20	Active	Active	Active	0.14	Active	Active	> 20
COC[C@H](NC(=O)Cc1cccc(OCc2ccccc2)c1)C(=O)N[C@@H](CCc1ccccc1)C(=O)NCc1ccc(C)cc1	0.34	78	Active	Active	0.074	Active	Active	Active	> 20	Active	Active	Active	0.22	Active	Active	> 20
Cc1ccc(CNC(=O)[C@H](CCc2ccccc2)NC(=O)[C@@H](NCc2ccc(OCc3ccccc3)cc2)[C@@H](C)O)cc1	> 50	37	Active	Active	3.1	Active	Active	Active	> 20	Active	Active	Active	14	Active	Active	> 20
COc1ccc2c(c1)C(CC(=O)N[C@H](C(=O)N[C@@H](CCc1ccccc1)C(=O)NCc1ccc(C)cc1)[C@@H](C)O)CC2=O (stereo not given in full)	0.32	89	Active	Active	0.025	Active	Active	Active	> 20	Active	Active	Active	1.2	Active	Active	> 20
CCNC(=O)[C@H](CCc1ccccc1)NC(=O)[C@@H](NC(=O)c1ccc(OCc2ccccc2)cc1)[C@@H](C)O	2.6	98	Active	Active	0.44	Active	Active	Active	> 20	Active	Active	Active	5.1	Active	Active	> 20
COc1ccc(CNC(=O)[C@@H](NC(=O)[C@H](Cc2cc(OC)c(OC)c(OC)c2)NC(=O)Cc2cccc(Oc3ccccc3)c2)C(C)C)c(O)c1			Active	Active	0.015	Active	Active	Active	> 20	Active	Active	Active		Active	Active	> 20
CC(NC(=O)[C@H](CCc1ccccc1)NC(=O)[C@@H](NC(=O)c1ccc(OCc2ccccc2)cc1)[C@@H](C)O)c1ccccc1 (stereo not given in full)	> 50		Active	Active	> 100	Active	Active	Active	> 20	Active	Active	Active	9	Active	Active	> 20
C[C@H](NC(=O)[C@@H](N)Cc1ccc(OCc2ccccc2)cc1)C(=O)N[C@@H](Cc1c[nH]c2ccccc12)C(=O)NCc1ccccc1 (H-Tyr(Bn)-Ala-Trp-NHBn)			Active	Active		Active	Active	Active	> 20	Active	Active	Active		Active	Active	> 20
Cc1ccccc1CCC(=O)N[C@H](C(=O)N[C@@H](CCc1ccccc1)C(=O)NCc1ccccc1Cl)[C@@H](C)O	0.33	71	Active	Active		Active	Active	Active	> 20	Active	Active	Active	2.7	Active	Active	> 20
Cc1ccsc1CNC(=O)[C@H](CCc1ccccc1)NC(=O)[C@@H](NC(=O)c1ccc(OCc2ccccc2)cc1)[C@@H](C)O	0.028	81	Active	Active		Active	Active	Active	> 20	Active	Active	Active	0.11	Active	Active	> 20
C[C@@H](O)[C@H](NC(=O)c1ccc(OCc2ccccc2)cc1)C(=O)N[C@@H](CCc1ccccc1)C(=O)NCCc1cccs1	> 50		Active	Active	3.2	Active	Active	Active	> 20	Active	Active	Active	> 25	Active	Active	> 20
